pIC50, pKd: −log10 of the molar value. Calls of active or inactive are those of the source. No cut-off for these calls is given here.
Experiments:
[1] = target: T1, Retinoic acid receptor RXR-alpha (Homo sapiens) (UniProt P19793); experiment: Antagonist activity at RXRalpha (unknown origin) expressed in HEK293T cells assessed as inhibition of receptor transactivation at 10 uM after 12 hrs in presence of 9-cis-RA by luciferase reporter gene assay relative to control; type: cell-based; conditions: HEK-293T
T1 sequence (whole entry): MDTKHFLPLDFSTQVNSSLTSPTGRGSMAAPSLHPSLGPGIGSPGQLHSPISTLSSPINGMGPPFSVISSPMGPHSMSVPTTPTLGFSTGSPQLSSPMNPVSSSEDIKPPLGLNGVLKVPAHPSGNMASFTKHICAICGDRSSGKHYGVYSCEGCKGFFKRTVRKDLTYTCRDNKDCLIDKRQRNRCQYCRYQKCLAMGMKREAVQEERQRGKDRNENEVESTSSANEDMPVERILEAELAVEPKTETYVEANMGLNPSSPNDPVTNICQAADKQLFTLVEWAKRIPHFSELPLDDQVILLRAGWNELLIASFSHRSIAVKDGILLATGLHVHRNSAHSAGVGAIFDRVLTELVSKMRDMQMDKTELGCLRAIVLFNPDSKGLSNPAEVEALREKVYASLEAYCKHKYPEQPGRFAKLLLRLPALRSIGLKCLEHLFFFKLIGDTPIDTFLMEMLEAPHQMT
In short: (§1)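 HEK-293T cells cotransfected with pG5-Luc reporter and an RXRα expression vector. Cells were treated with 9-cis-RA (10^-7 M) plus test compound for 12 h, and luciferase activity was read. The assay was run either as a single-concentration screen scored as % inhibition or at the indicated concentrations for dose-response.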

[2] = target: T2, Retinoic acid receptor RXR-alpha (Homo sapiens, UniProt P19793); experiment: Binding affinity to RXRalpha-LBD (unknown origin) measured up to 300 sec by surface plasma resonance method
T2 sequence (P19793 whole entry): T1 sequence (whole entry)
In short: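 Surface plasmon resonance with the RXRα ligand-binding domain as the binding partner; affinity expressed as a dissociation constant (Kd).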

[3] = target: T2, Retinoic acid receptor RXR-alpha
[4] = target: T1, Retinoic acid receptor RXR-alpha (Homo sapiens); conditions: HepG2, 20 ug/ml
[5] = Binding affinity to RXRalpha-LBD E453A mutant (unknown origin) measured up to 300 sec by surface plasma resonance method; design: species or system Homo sapiens
Homo sapiens = species on record: Homo sapiens; experiment: Ratio of Kd for RXRalpha-LBD E453A mutant (unknown origin) to Kd for RXRalpha-LBD (unknown origin)
[6] = target: T1, Retinoic acid receptor RXR-alpha (Homo sapiens); experiment: Binding affinity to RXRalpha-LBD (unknown origin) at 10 uM measured up to 201 sec in presence of 9-cis-RA by surface plasma resonance method
[7] = target: T1, Retinoic acid receptor RXR-alpha (Homo sapiens); experiment: Antagonist activity at RXRalpha (unknown origin) expressed in HEK293T cells assessed as inhibition of receptor transactivation at 10 to 30 uM after 12 hrs in presence of 9-cis-RA by luciferase reporter gene assay; type: cell-based; conditions: HEK-293T; in short: as §1
[8] = target: T1, Retinoic acid receptor RXR-alpha (Homo sapiens); experiment: Binding affinity to RXRalpha-LBD (unknown origin) at 0.01 to 5 uM measured up to 260 sec by surface plasma resonance method

SMILES: CCN(CC)c1ccc(/C=N/NC(=O)CSc2nc3ccccc3o2)c(OC)c1
- inhibition [1]: 17.9%

SMILES: O=C(CSc1nc2ccccc2o1)N/N=C/c1ccc(OCc2ccccc2)cc1O
- inhibition [1]: 43.9%

SMILES: CCN(CC)c1ccc(/C=N/NC(=O)CSc2nc3ccccc3o2)c(O)c1 (mixture of isomers)
- inhibition [1]: 74.1%
- pKd [2]: 6.04
- pIC50 [3]: 5.55
- inhibition [4]: Active

SMILES: O=C(CSc1nc2ccccc2o1)N/N=C/c1cccc(O)c1
- inhibition [1]: 16.2%

SMILES: O=C(CSc1nc2ccccc2o1)N/N=C/c1ccc(O)c(O)c1O
- inhibition [1]: 24.3%

SMILES: O=C(CSc1nc2ccccc2o1)N/N=C/c1ccc([N+](=O)[O-])cc1
- inhibition [1]: 12.7%

SMILES: Cc1cc(=O)oc2c(/C=N/NC(=O)CSc3nc4ccccc4s3)c(O)ccc12
- pKd [5]: 5.44
- Ratio (Homo sapiens): 10
- Activity [6]: Active

SMILES: O=C(CSc1nc2ccccc2o1)N/N=C/c1ccc(O)cc1O
- inhibition [1]: 25.2%

SMILES: O=C(CSc1nc2ccccc2o1)N/N=C/c1ccc(OCc2ccccc2)cc1
- inhibition [1]: 3.7%

SMILES: O=C(CSc1nc2ccccc2o1)N/N=C/c1cccc(F)c1
- inhibition [1]: 13.8%

SMILES: Cc1cccc(/C=N/NC(=O)CSc2nc3ccccc3o2)c1
- inhibition [1]: 47.9%

SMILES: COc1ccc2c(C)cc(=O)oc2c1/C=N/NC(=O)CSc1nc2ccccc2s1 (mixture of isomers)
- inhibition [7]: inactive
- Activity [8]: inactive

SMILES: CCN(CC)c1ccc(/C=N/NC(=O)CSc2nc3ccccc3o2)cc1
- inhibition [1]: 19.3%

SMILES: COc1ccc(/C=N/NC(=O)CSc2nc3ccccc3o2)c(O)c1
- inhibition [1]: 57.3%

SMILES: O=C(CSc1nc2ccccc2o1)N/N=C/c1ccccc1F
- inhibition [1]: 13%

SMILES: O=C(CSc1nc2ccccc2o1)N/N=C/c1cccc(O)c1O
- inhibition [1]: 39.6%

SMILES: O=C(CSc1nc2ccccc2o1)N/N=C/c1ccc(F)cc1O
- inhibition [1]: 33.2%

— ChEMBL document CHEMBL3826973, “Binding characterization, synthesis and biological evaluation of RXRα antagonists targeting the coactivator binding site” (Bioorg Med Chem Lett, 2016)
